Laboratory results reported in ChEMBL document CHEMBL2203019, “Cytotoxic cyclic depsipeptides from the Australian marine sponge Neamphius huxleyi” (J Nat Prod, 2012).
Structures can show the parent of a compound that is named as a salt. Calls of active or inactive are those of the source. No cut-off for these calls is given here.

How the values were obtained:
[1] = system: LNCaP; assay: Cytotoxicity against human LNCAP cells after 72 hrs by alamar blue assay; format: functional, cell-based
Outline: (§1)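 Cells were grown in RPMI with 10% FBS and penicillin/streptomycin (37 °C, 5% CO2). Plates held 1000 cells/well and were left overnight to adhere. Compounds were given for 72 h over 10 concentrations from 100 μM to 3 nM final, with 1% DMSO. Viability was read with Alamar blue at 10% final for 24 h (fluorescence ex 535/em 590 nm). Each concentration was run in triplicate. IC50 was fitted by nonlinear regression, as mean ± SD of two experiments. Vincristine served as positive control.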

[2] = system: A549; assay: Cytotoxicity against human A549 cells assessed as cell proliferation at 100 nM after 48 hrs by confocal microscopic analysis
[3] = Cytotoxicity against human HEK cells after 72 hrs by alamar blue assay; format: cell-based; conditions: HEK293, 72 h
Outline: (§2)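 Cells were kept in DMEM with 10% FBS and penicillin/streptomycin at 37 °C and 5% CO2. 1000 cells/well adhered overnight, then were exposed for 72 h to a 10-point series from 100 μM to 3 nM final (1% DMSO). Alamar blue was added to 10% final for 24 h, and fluorescence was read at ex 535/em 590 nm. Triplicates were run. IC50 came from nonlinear regression, as mean ± SD of two independent experiments. Vincristine was the positive control.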

[4] = system: A549; assay: Cytotoxicity against human A549 cells assessed as cell index at 100 nM after 72 hrs by alamar blue assay; format: functional, cell-based; conditions: in the assay text read “xCelligence impedance assay” for “alamar blue assay”
Outline: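 Real-time impedance (cell index) was recorded on an xCelligence system. A549 cells were seeded at 4000/well, settled 30 min at room temperature, then recorded at 37 °C, 5% CO2. Next day, half the medium was swapped for medium holding 2× compound. Vehicle was 1% DMSO. Runs were in triplicate, in two independent experiments. Readings were taken every minute for 2 h, then hourly to 72 h.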

[5] = system: NFF; assay: Cytotoxicity against human NFF cells after 72 hrs by alamar blue assay; format: cell-based; outline: as §2
[6] = system: PC-3; assay: Cytotoxicity against human PC3 cells after 72 hrs by alamar blue assay; format: functional, cell-based; conditions: PC-3, 72 h; outline: as §1
[7] = system: HeLa; assay: Cytotoxicity against human HeLa cells after 72 hrs by alamar blue assay; format: functional, cell-based; outline: as §1
[8] = system: A549; assay: Cytotoxicity against human A549 cells after 72 hrs by alamar blue assay; format: functional, cell-based; conditions: A549, 72 h; outline: as §2

SMILES	IC50 [1]	Activity [2]	IC50 [3]	Activity [4]	IC50 [5]	IC50 [6]	IC50 [7]	IC50 [8]
CCC(C)C[C@@H](C)[C@@H](O)[C@@H](C)C(=O)N[C@@H](CC(N)=O)C(=O)N[C@@H](CCCNC(=N)N)[C@@H](O)[C@@H](O)C(=O)NC(C(=O)N[C@H]1C(=O)N[C@H]([C@H](C)O)C(=O)N[C@H](CCCNC(=N)N)C(=O)N[C@@H](CC(C)C)C(=O)N(C)[C@@H](CCC(N)=O)C(=O)N[C@H]([C@H](OC)c2ccc(O)cc2)C(=O)N2CCCC[C@H]2C(=O)O[C@@H]1C)C(C)C(C)C(N)=O (relative stereo)	0.11 µM	inactive	0.088 µM	inactive	0.15 µM	0.13 µM	0.21 µM	0.091 µM
CO[C@H](c1ccc(O)cc1)[C@H]1NC(=O)[C@H](CCC(=O)O)N(C)C(=O)[C@H](CC(C)C)NC(=O)[C@@H](CCCNC(=N)N)NC(=O)[C@@H]([C@H](C)O)NC(=O)[C@H](NC(=O)C(NC(=O)[C@H](O)[C@H](O)[C@H](CCCNC(=N)N)NC(=O)[C@H](CC(N)=O)NC(=O)[C@H](C)[C@H](O)[C@H](C)CC(C)C)C(C)C(C)C(N)=O)[C@@H](C)OC(=O)[C@@H]2CCCCN2C1=O (relative stereo)	0.19 µM		0.16 µM		0.26 µM	0.11 µM	0.17 µM	0.131 µM
CO[C@H](c1ccc(O)cc1)[C@H]1NC(=O)[C@H](CCC(N)=O)N(C)C(=O)[C@H](CC(C)C)NC(=O)[C@@H](CCCNC(=N)N)NC(=O)[C@@H]([C@H](C)O)NC(=O)[C@H](NC(=O)C(NC(=O)[C@H](O)[C@H](O)[C@H](CCCNC(=N)N)NC(=O)[C@H](CC(N)=O)NC(=O)[C@H](C)[C@H](O)[C@H](C)CC(C)C)C(C)C(C)C(N)=O)[C@@H](C)OC(=O)[C@@H]2CCCCN2C1=O (relative stereo)	0.23 µM		0.2 µM		0.37 µM	0.17 µM	0.11 µM	0.13 µM
CC[C@]1(O)C[C@H]2CN(CCc3c([nH]c4ccccc34)[C@@](C(=O)OC)(c3cc4c(cc3OC)N(C=O)[C@H]3[C@@](O)(C(=O)OC)[C@H](OC(C)=O)[C@]5(CC)C=CCN6CC[C@]43[C@@H]65)C2)C1 [VINCRISTINE SULFATE]	0.0061 µM		0.031 µM		0.017 µM	0.015 µM	0.036 µM	0.02 µM
